# Measurements reported in ChEMBL document CHEMBL1143821, “Fatty acyl benzamido antibacterials based on inhibition of DnaK-catalyzed protein folding” (J Biol Chem, 2007).
# pIC50, pKd: −log10 of the molar value. Activity calls are given as the source filed them. No cut-off for these calls is given here.
# Key:
# [1] = Toxicity against human erythrocytes assessed as hemolytic activity; format: cell-based, Erythrocyte
# Summary of the method: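 Human erythrocytes were washed in Tris-buffered saline pH 7.4. Cells at 2.5×10^8 cells/ml were exposed to 3.1–50 μg/ml compound for 30 min at 42 °C with gentle shaking, chilled, and centrifuged. Hemoglobin in the supernatant was read at 550 nm after 10-fold dilution in 0.5% NH4OH. Saponin 100 mg/liter = 100%, phosphate buffer = 0%. EC50 from dose-response curves.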
# [2] = Inhibition of Escherichia coli MC4100 DnaK assessed as effect on luciferase refolding
# Summary of the method: (§1)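 Firefly luciferase was denatured 1 h at 10 °C in 6.0 M guanidinium chloride with 5 mM DTT, Tris pH 7.4, at 2.08 μM. It was diluted to 10.4 nM into MOPS pH 7.8 buffer with 1 mM ATP, 5 mM MgCl2, 436 nM DnaK, 160 nM DnaJ and 436 nM GrpE, preincubated 10 min with compound, at 10 °C and 30 °C. Activity was read by luminescence after 1 h. IC50 from a one-site competition fit.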
# [3] = test system: Escherichia coli; experiment: Antimicrobial activity against Escherichia coli MC4100 at 42 degC; format: functional
# Summary of the method: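 Liquid growth inhibition in Mueller-Hinton medium, run in triplicate. Compound was dissolved in ethanol/10 mM potassium phosphate pH 7.8, and its concentration was set by absorbance at 236 nm. Varying concentrations were added to mid-log E. coli MC4100 and incubated 24 h at 42 °C, then plated at 37 °C overnight for CFU. MIC = concentration giving 99.9% growth inhibition (NCCLS).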
# [4] = test system: Escherichia coli; experiment: Increase in transcriptional activity of heat shock inducible rpoDPhs promoter of sigma32 gene in Escherichia coli MC4100 at 200 uM assessed as beta galactosidase activity after 12 hrs at 42 degC; format: functional
# [5] = test system: Escherichia coli; experiment: Increase in transcriptional activity of heat shock inducible pGroESL promoter of sigma32 gene in Escherichia coli MC4100 at 200 uM assessed as beta galactosidase activity after 12 hrs at 42 degC; format: functional
# [6] = test system: Escherichia coli; experiment: Effect on membrane permeability of Escherichia coli MC4100 assessed as beta lactamase activity in medium at 25 degC; format: functional
# Summary of the method: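 Cells were grown with 200 μM compound for 24 h. β-Lactamase activity released to the medium was compared with total activity.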
# [7] = test system: Escherichia coli; experiment: Antimicrobial activity against Escherichia coli MC4100 delta-tig at 30 degC; format: functional
# [8] = test system: Escherichia coli; experiment: Inhibition of IPTG-induced thermotolerance in heat shocked Escherichia coli MC4100 expressing delta-DnaK at 1.35 mM; format: functional, organism-based
# Summary of the method: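 E. coli MC4100 ΔdnaK pTrc99A-DnaK was grown at 30 °C in Terrific Broth and induced 1 h with 0–1.0 mM IPTG. Cells were heat-shocked 210 s at 57 °C with 1.35 mM compound added just before, then iced 2 min. Serial dilutions were spotted on LB with marker and IPTG and grown 12 h at 30 °C. DnaK levels were checked by immunoblot.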
# [9] = test system: Escherichia coli; experiment: Increase heat shock-induced protein aggregation in wild type Escherichia coli MC4100; format: functional, organism-based
# Summary of the method: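 Wild-type MC4100 was grown at 30 °C to mid-exponential phase, exposed 15 min to compound (0.13 or 0.066 mg/ml), heat-shocked 30 min at 45 °C, then recovered 3 h at 30 °C. The Nonidet P-40-insoluble aggregated protein fraction was isolated by lysozyme/sonication lysis and differential centrifugation, then run on 12.5% SDS-PAGE with Coomassie stain, equal cell numbers per lane. ΔdnaK cells were the reference.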
# [10] = test system: Escherichia coli; experiment: Increase in transcriptional activity of heat shock inducible PhtrL-lacZ promoter of sigma32 gene in Escherichia coli MC4100 at 200 uM assessed as beta galactosidase activity after 12 hrs at 42 degC; format: functional, organism-based
# [11] = test system: Escherichia coli; experiment: Increase in transcriptional activity of heat shock inducible PhtrP-lacZ promoter of sigma32 gene in Escherichia coli MC4100 at 200 uM assessed as beta galactosidase activity after 12 hrs at 42 degC; format: functional, organism-based
# [12] = test system: Escherichia coli; experiment: Activation of Escherichia coli MC4100 RNA polymerase at 200 uM by transcription assay
# Summary of the method: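 In vitro transcription of small circular single-strand DNA universal templates by purified E. coli RNA polymerase core enzyme, run per the kit manufacturer's protocol.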
# [13] = test system: Escherichia coli; experiment: Binding affinity to DnaK in Escherichia coli MC4100 at 0.7 mM by pull-down assay
# Summary of the method: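 MC4100 grown overnight in LB at 42 °C and lysed by sonication. Lysate incubated 1 h at room temperature with 0.7 mM biotinylated inhibitor in buffer C (20 mM Tris/HCl pH 7.5, 50 mM KCl, 1 mM MgCl2). BSA-blocked streptavidin beads then added for a further 1 h. Beads washed twice; bound protein eluted with 1.92 mM (final) non-biotinylated parent inhibitor. Read by SDS-PAGE and anti-DnaK immunoblot.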
# [14] = test system: Escherichia coli; experiment: Antimicrobial activity against Escherichia coli MC4100 at 30 degC; format: functional
# [15] = test system: Escherichia coli; experiment: Induction of heat shock response in Escherichia coli MC4100 at 30 degC; format: functional, organism-based
# [16] = Inhibition of secondary amide peptide bond cis/trans isomerase activity of Escherichia coli MC4100 DnaK assessed as RNase T1P39A refolding assay
# [17] = Inhibition of secondary amide peptide bond cis/trans isomerase activity of Escherichia coli MC4100 DnaK/DnaJ/GrpE assessed as luciferase refolding; summary of the method: as §1
# [18] = test system: Escherichia coli; experiment: Inhibition of ATPase activity of Escherichia coli MC4100 DnaK at 150 uM
# Summary of the method: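 Steady-state ATPase assay. 1 µM DnaK preincubated with 150 µM inhibitor for 10 min at 30 °C. Reaction started with 330 µM ATP and followed for at least 10 min.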
# [19] = Displacement of sigma32 derived peptide from Escherichia coli MC4100 DnaK
# [20] = test system: Escherichia coli; experiment: Inhibition of Escherichia coli MC4100 DnaK-reduced carboxymethylated lactalbumin complex up to 500 uM
# [21] = test system: Escherichia coli; experiment: Antimicrobial activity against Escherichia coli MC4100 up to 1.4 mg/ml at 37 degC; format: functional, organism-based
# [22] = test system: Escherichia coli; experiment: Inhibition of Escherichia coli MC4100 DnaK-reduced carboxymethylated lactalbumin complex at >25 uM
SMILES,IC50 [2] [µg/mL],MIC [3] [µg/mL],EC50 [1] [µg/mL],further results
CCCCCCCCCCCCCC(=O)NCc1cccc(C(=O)N[C@H](C(=O)O)[C@@H](C)CC)c1,7,> 2000,84,
CCCCCCCCCCCCCC(=O)Nc1ccc(C(=O)N[C@H](C(=O)O)[C@@H](C)CC)cc1,1.1,> 60,> 10,
CCCCCC(=O)NCc1ccc(C(=O)N[C@H](C(=O)O)[C@@H](C)CC)cc1,> 400,1000,> 1500,Activity [4]: inactive; Activity [5]: inactive; Activity [6]: 3.68%
CC/C=C/CC(=O)NCc1ccc(C(=O)N[C@H](C(=O)O)[C@@H](C)CC)cc1,35.9,280,> 1500,
CCCCCC/C=C\CCCCCCCC(=O)NCc1ccc(C(=O)N[C@H](C(=O)O)[C@@H](C)CC)cc1,3.6,1300,250,
CC(C)C[C@H](NC(=O)[C@H](CC(C)C)NC(=O)[C@H](CCCNC(=N)N)NC(=O)[C@@H](N)CC(N)=O)C(=O)N[C@@H](CC(C)C)C(=O)N[C@H](C(=O)NCC(=O)O)[C@@H](C)O,,,,pIC50 [19]: 5.89; Activity [22]: Active
CCCC/C=C\CCCCCCCC(=O)NCc1ccc(C(=O)N[C@H](C(=O)O)[C@@H](C)CC)cc1,0.75,630,350,
CC1(C)S[C@@H]2[C@H](NC(=O)[C@H](N)c3ccccc3)C(=O)N2[C@H]1C(=O)O [AMPICILLIN],,14,,

# Further lines, with some results ahead:
IC50 [2] [µg/mL],MIC [3] [µg/mL],SMILES,EC50 [1] [µg/mL],further results
40.4,490,CCCCCCCCCC(=O)NCc1ccc(C(=O)N[C@H](C(=O)O)[C@@H](C)CC)cc1,> 1000,
1.2,180,CCCCCCCCCCCCCCCC(=O)NCc1ccc(C(=O)N[C@H](C(=O)O)[C@@H](C)CC)cc1,50,
2.6,640,CCCCCCCCCCCCCC(=O)NCCc1ccc(C(=O)N[C@H](C(=O)O)[C@@H](C)CC)cc1,35,
5.5,> 500,CCCCCCCCCCCCCC(=O)NCc1ccc(C(=O)NCC(=O)O)cc1,> 50,
3.9,1200,CCCCCCCCCCCCCC(=O)NCc1ccc(C(=O)N[C@@H](Cc2ccccc2)C(=O)O)cc1,> 200,
2.3,3100,CCCCCCCCCCCCCCCCCC(=O)NCc1ccc(C(=O)N[C@H](C(=O)O)[C@@H](C)CC)cc1,30,
11.5,2800,CCCCCCCCCCCCCC(=O)NCc1ccc(C(=O)N[C@@H](CCC(N)=O)C(=O)O)cc1,520,
4.9,380,CCCCCCCCCCCCCC(=O)NCc1ccc(C(=O)N[C@H](C(=O)O)[C@@H](C)CC)cc1,66,MIC [7]: 860 µg/mL; Activity [8]: Active; Activity [9]: Active; Fold change [4]: 2; Fold change [5]: 2; Activity [10]: inactive; Activity [11]: inactive; Activity [12]: inactive; Activity [6]: 0.89%; Activity [13]: Active; MIC [14]: ≥ 5000 µg/mL; Activity [15]: inactive; pIC50 [16]: 5.57; pIC50 [17]: 5.02; Activity [18]: inactive; pIC50 [19]: 4.54; pKd [19]: 5.59; Activity [20]: inactive; Activity [21]: inactive
1.9,650,CCCCCCCCCCCC(=O)NCc1ccc(C(=O)N[C@H](C(=O)O)[C@@H](C)CC)cc1,400,
4.6,100,CCCCCCCCCCCCCC(=O)NCc1ccc(C(=O)N[C@@H](CC(N)=O)C(=O)O)cc1,> 10,
6.1,1200,CCCCCCCCCCCCCC(=O)NCc1ccc(C(=O)N[C@H](C(N)=O)[C@@H](C)CC)cc1,100,
